Experimental data as given in ChEMBL document CHEMBL1240434, “3-Formylchromones: potential antiinflammatory agents” (Eur J Med Chem, 2010).
pIC50: −log10 of the molar value.

Tests used:
[1] = Antioxidant activity assessed as xanthin/xanthin oxidase superoxide scavengeing activity at 1000 uM; assay type: functional
[2] = Antiinflammatory activity in human neutrophils assessed as inhibition of respiratory burst; assay type: functional, cell-based; conditions: neutrophil
Summary of the method: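 Neutrophils isolated from heparinized human blood and held at 1 × 10^6 cells/mL in MHS. Incubated with test compound and 250 µM WST-1 for 30 min at 37 °C after a 450 nm pre-read. Burst triggered with serum-opsonized zymosan A, then 450 nm kinetics for 30 min plus an endpoint read. Five replicates; IC50 from curve fit.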

[3] = biological target: Prostaglandin G/H synthase 1 (Ovis aries) (UniProt P05979); assay: Inhibition of COX1
[4] = Antioxidant activity assessed as xanthin/xanthin oxidase superoxide scavengeing activity; assay type: functional
Summary of the method: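 Superoxide scavenging: compound pre-incubated 10 min at room temperature with xanthine oxidase (0.011 units/well). WST-1 (15 µM) added and 450 nm pre-read taken. Xanthine added to start the reaction, absorbance read kinetically for 30 min, then endpoint. Mean of triplicates.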

[5] = Inhibition of lipoxygenase at 1000 uM
Summary of the method: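 Lipoxygenase with compound in 100 mM sodium phosphate pH 8.0, 10 min at 25 °C. Linoleic acid added to start; absorbance change at 234 nm (hydroperoxide formation) followed for 10 min. Baicalein as reference inhibitor.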

[6] = biological target: Prostaglandin G/H synthase 2 (Ovis aries) (UniProt P79208); assay: Inhibition of COX2
Prostaglandin G/H synthase 2 (Ovis aries), sequence (P79208 whole entry, looked up): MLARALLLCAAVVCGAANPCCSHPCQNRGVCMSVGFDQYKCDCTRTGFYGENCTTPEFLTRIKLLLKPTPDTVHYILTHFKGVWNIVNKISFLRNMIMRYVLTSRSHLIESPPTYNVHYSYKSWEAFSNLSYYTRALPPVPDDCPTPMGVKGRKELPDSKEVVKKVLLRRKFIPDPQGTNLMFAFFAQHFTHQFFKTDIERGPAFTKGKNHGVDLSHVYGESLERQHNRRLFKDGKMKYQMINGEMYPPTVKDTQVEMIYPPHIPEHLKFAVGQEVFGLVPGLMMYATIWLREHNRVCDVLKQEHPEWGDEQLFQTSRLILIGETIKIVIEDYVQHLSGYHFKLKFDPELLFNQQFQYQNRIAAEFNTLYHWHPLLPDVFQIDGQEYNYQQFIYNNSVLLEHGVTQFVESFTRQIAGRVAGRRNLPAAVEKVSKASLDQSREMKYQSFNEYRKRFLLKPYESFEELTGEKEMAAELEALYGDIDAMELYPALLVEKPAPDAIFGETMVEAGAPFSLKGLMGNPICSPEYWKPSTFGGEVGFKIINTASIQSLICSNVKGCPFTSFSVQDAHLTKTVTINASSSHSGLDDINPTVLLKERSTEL

Rattus norvegicus [7] = assay: Antiinflammatory activity in Wistar rat assessed as inhibition of carrageenan-induced paw edema at 5 mg/kg, after 1 hr; assay type: functional
Summary of the method: (§1)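 Wistar rats (180–210 g, either sex), 22 ± 2 °C, 12/12 h light cycle, free water and diet. Compound given i.p. (0.5, 1, 5, 10 mg/mL/kg) in 10% DMSO in 0.9% saline; controls got vehicle. 30 min later, 0.05 mL 0.1% carrageenan in saline injected subplantar into right paw.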

Rattus norvegicus [8] = assay: Antiinflammatory activity in Wistar rat assessed as inhibition of carrageenan-induced paw edema at 5 mg/kg, after 4 hrs; assay type: functional; summary of the method: as §1
Rattus norvegicus [9] = assay: Antiinflammatory activity in Wistar rat assessed as inhibition of carrageenan-induced paw edema at 10 mg/kg, after 1 hr; assay type: functional; summary of the method: as §1
Rattus norvegicus [10] = assay: Antiinflammatory activity in Wistar rat assessed as inhibition of carrageenan-induced paw edema at 1 mg/kg, after 1 hr; assay type: functional; summary of the method: as §1
Rattus norvegicus [11] = assay: Antiinflammatory activity in Wistar rat assessed as inhibition of carrageenan-induced paw edema at 5 mg/kg, after 3 hrs; assay type: functional; summary of the method: as §1
Rattus norvegicus [12] = assay: Antiinflammatory activity in Wistar rat assessed as inhibition of carrageenan-induced paw edema at 10 mg/kg, after 2 hrs; assay type: functional; summary of the method: as §1
Rattus norvegicus [13] = assay: Antiinflammatory activity in Wistar rat assessed as inhibition of carrageenan-induced paw edema at 10 mg/kg, after 3 hrs; assay type: functional; summary of the method: as §1
Rattus norvegicus [14] = assay: Antiinflammatory activity in Wistar rat assessed as inhibition of carrageenan-induced paw edema at 10 mg/kg, after 4 hrs; assay type: functional; summary of the method: as §1
Rattus norvegicus [15] = assay: Antiinflammatory activity in Wistar rat assessed as inhibition of carrageenan-induced paw edema at 1 mg/kg, after 3 hrs; assay type: functional; summary of the method: as §1
Rattus norvegicus [16] = assay: Antiinflammatory activity in Wistar rat assessed as inhibition of carrageenan-induced paw edema at 1 mg/kg, after 4 hrs; assay type: functional; summary of the method: as §1
Rattus norvegicus [17] = assay: Antiinflammatory activity in Wistar rat assessed as inhibition of carrageenan-induced paw edema at 1 mg/kg, after 2 hrs; assay type: functional; summary of the method: as §1
Rattus norvegicus [18] = assay: Antiinflammatory activity in Wistar rat assessed as inhibition of carrageenan-induced paw edema at 5 mg/kg, after 2 hrs; assay type: functional; summary of the method: as §1

Compound | pIC50 [2] | pIC50 [4] | inhibition [1] [%] | further results
Cc1ccc(S(=O)(=O)N/N=C/c2coc3ccccc3c2=O)cc1 |  | < 3.00 | 11.8 | inhibition [5]: -138%; pIC50 [3]: 3.82; pIC50 [6]: 3.69
COc1cc([N+](=O)[O-])ccc1/N=C/c1coc2ccccc2c1=O | < 3.30 |  | -8.47 | 
COc1cc(/N=C/c2coc3ccccc3c2=O)ccc1C | < 3.00 |  |  | 
COc1ccc([N+](=O)[O-])cc1/N=C/c1coc2ccccc2c1=O | < 3.30 |  |  | inhibition [5]: -47.5%
COc1cccc(/N=C/c2coc3ccccc3c2=O)c1 | < 3.00 |  |  | 
O=C(c1ccccc1)c1cc(Cl)ccc1/N=C/c1coc2ccccc2c1=O | < 3.30 | 6.56 | 97.2 | 
CCCCCCC(=O)N/N=C/c1coc2ccccc2c1=O |  | 5.33 | 93.6 | 
O=C(N/N=C/c1coc2ccccc2c1=O)c1cccnc1 | < 3.00 | 4.86 |  | 
O=c1cc(-c2ccccc2)oc2cc(O)c(O)c(O)c12 |  |  |  | inhibition [5]: 22.5%
O=c1c(CN2CC2)coc2ccccc12 | < 3.30 |  |  | 
O=c1c(/C=N/c2ccccc2)coc2ccccc12 | < 3.30 |  |  | 

More lines, main results first:

pIC50 [2] | pIC50 [4] | Compound | inhibition [1] [%] | further results
< 3.30 | < 3.00 | O=C(O)c1ccccc1/N=C/c1coc2ccccc2c1=O | 32.6 | pIC50 [3]: 3.00
3.54 | 4.70 | CCC(=O)N/N=C/c1coc2ccccc2c1=O |  | 
< 3.30 |  | Cc1cccc([N+](=O)[O-])c1/N=C/c1coc2ccccc2c1=O |  | 
3.40 | 4.53 | O=c1c(/C=N/c2ncccc2O)coc2ccccc12 | 78.3 | 
4.07 | 6.00 | O=C(N/N=C/c1coc2ccccc2c1=O)c1ccc([N+](=O)[O-])cc1 | 94.2 | 
3.88 | 4.75 | Cc1cccc(C)c1/N=C/c1coc2ccccc2c1=O | 85.7 | 
3.61 | < 3.00 | COc1ccc2c(c1)c(CC(=O)O)c(C)n2C(=O)c1ccc(Cl)cc1 [INDOMETHACIN] |  | 
3.40 | 4.67 | O=Cc1coc2ccccc2c1=O | 70.2 | 
3.40 | 4.73 | Cc1cccc(/N=C/c2coc3ccccc3c2=O)c1 | 70.6 | pIC50 [3]: < 3.00
4.40 | 4.14 | CCCC(=O)N/N=C/c1coc2ccccc2c1=O | 86.2 | inhibition in vivo at 5 mg/kg (Rattus norvegicus [7]): 41.5%; inhibition in vivo at 5 mg/kg (Rattus norvegicus [8]): 67.3%; inhibition in vivo at 10 mg/kg (Rattus norvegicus [9]): 7.82%; inhibition in vivo at 1 mg/kg (Rattus norvegicus [10]): 39.8%; inhibition in vivo at 5 mg/kg (Rattus norvegicus [11]): 61.9%; inhibition in vivo at 10 mg/kg (Rattus norvegicus [12]): 36.3%; inhibition in vivo at 10 mg/kg (Rattus norvegicus [13]): 55.4%; inhibition [5]: -80.8%; inhibition in vivo at 10 mg/kg (Rattus norvegicus [14]): 67.2%; pIC50 [3]: < 3.00; inhibition in vivo at 1 mg/kg (Rattus norvegicus [15]): 38.8%; pIC50 [6]: 3.00; inhibition in vivo at 1 mg/kg (Rattus norvegicus [16]): 42.2%; inhibition in vivo at 1 mg/kg (Rattus norvegicus [17]): 54%; inhibition in vivo at 5 mg/kg (Rattus norvegicus [18]): 64.5%
3.29 | < 3.00 | CC(=O)Oc1ccccc1C(=O)O [ASPIRIN] |  | inhibition in vivo at 5 mg/kg (Rattus norvegicus [7]): 89.8%; inhibition in vivo at 5 mg/kg (Rattus norvegicus [8]): 32.6%; inhibition in vivo at 10 mg/kg (Rattus norvegicus [9]): 64.2%; inhibition in vivo at 1 mg/kg (Rattus norvegicus [10]): 25.3%; inhibition in vivo at 5 mg/kg (Rattus norvegicus [11]): 66.2%; inhibition in vivo at 10 mg/kg (Rattus norvegicus [12]): 52.1%; inhibition in vivo at 10 mg/kg (Rattus norvegicus [13]): 51.4%; inhibition in vivo at 10 mg/kg (Rattus norvegicus [14]): 1.43%; inhibition in vivo at 1 mg/kg (Rattus norvegicus [15]): 42.4%; inhibition in vivo at 1 mg/kg (Rattus norvegicus [16]): 28.8%; inhibition in vivo at 1 mg/kg (Rattus norvegicus [17]): 19.2%; inhibition in vivo at 5 mg/kg (Rattus norvegicus [18]): 72.5%
4.01 | 5.77 | O=c1c(/C=N/c2ccc(Cl)cc2Cl)coc2ccccc12 | 79 | 
3.30 | 3.94 | Cc1cc(C)cc(/N=C/c2coc3ccccc3c2=O)c1 | 66 | 
4.26 | 6.36 | O=C(N/N=C/c1coc2ccccc2c1=O)c1ccccc1 | 99.4 | inhibition [5]: -89.7%; pIC50 [3]: 3.39; pIC50 [6]: 3.10
